Test results as given in ChEMBL document CHEMBL1125294, “Chromophore-modified antineoplastic imidazoacridinones. Synthesis and activity against murine leukemias” (J Med Chem, 1992).
Where “and” joins values, the source holds several entries; their conditions need not be identical. Equal values may be shown once.

What was measured:
L1210 = experiment: In vitro inhibitory activity against murine L1210 leukemia; assay type: functional, cell-based; conditions: Mus musculus
Method in brief: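 Mouse L1210 leukemia cells were grown in RPMI 1640 with 5% fetal calf serum, penicillin and streptomycin, at 37 °C in 5% CO2. Cells were seeded at 5×10^4 cells/mL and exposed to four concentrations of compound dissolved in 50% ethanol.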

Mus musculus [1] = experiment: In vivo % T/C activity was measured against P388 leukemia;250; assay type: functional
Method in brief: (§1)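 BDF1 mice given 10^6 P388 lymphocytic leukemia cells ip on day 0, then treated ip on days 1-5 following NCI protocols. Full dose-response runs spanned ineffective to clearly toxic doses. Mean survival time was taken per group of eight mice and expressed as % T/C. The optimal dose is the one giving the highest T/C.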

[2] = Toxicity in CDF1 male mice following a single intraperitoneal administration; assay type: organism-based; conditions: CDF1, mouse, in vivo, ip
Method in brief: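 Acute toxicity after one ip dose in male CDF1 mice. The read-out is the LD50, given as preliminary estimates that are either a dose range or a bound in mg/kg.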

Mus musculus [3] = experiment: Antineoplastic activity was evaluated in vivo against murine leukemia P388 (i.p./i.p.; days 1-5) and optimum dose was reported; assay type: functional; method in brief: as §1
Mus musculus [4] = experiment: In vivo % T/C activity was measured against P388 leukemia; 210; assay type: functional; method in brief: as §1
Mus musculus [5] = experiment: In vivo % T/C activity was measured against P388 leukemia; 155; assay type: functional; method in brief: as §1
Mus musculus [6] = experiment: In vivo % T/C activity was measured against P388 leukemia; 290; assay type: functional; method in brief: as §1
Mus musculus [7] = experiment: Antineoplastic activity was evaluated in vivo against murine leukemia P388 (i.p./i.p.; days 1-5) and optimum dose was reported;120; assay type: functional; method in brief: as §1
Mus musculus [8] = experiment: In vivo % T/C activity was measured against P388 leukemia; assay type: functional; method in brief: as §1

SMILES	IC50 (L1210)	Optimal dose (Mus musculus [3]) [mg kg-1 injection-1]	other results
Cc1nc2ccc(NCCN(C)C)c3c(=O)c4cc(O)ccc4n1c23	0.06 µg/mL and 135 nM	12.5	T/C (Mus musculus [1]): 200%; LD50 [2]: 250 mg/kg
CN(C)CCCNc1ccc2ncn3c4ccc(O)cc4c(=O)c1c23	0.014 µg/mL and 34 nM	5	–
CN(C)CCNc1ccc2ncn3c4ccc(O)cc4c(=O)c1c23	0.02 µg/mL and 48 nM	12.5	T/C (Mus musculus [4]): 210%
CCN(CC)CCNc1ccc2ncn3c4ccc(OC)cc4c(=O)c1c23	0.78 µg/mL and 1.8 µM	100	LD50 [2]: 500 mg/kg
CCN(CC)CCCNc1ccc2nc(C)n3c4ccc(O)cc4c(=O)c1c23	0.4 µg/mL and 890 nM	25	T/C (Mus musculus [5]): 150%
CCN(CC)CCNc1ccc2nc(C)n3c4ccc(O)cc4c(=O)c1c23	0.11 µg/mL and 250 nM	75	LD50 [2]: 500 mg/kg; T/C (Mus musculus [6]): 280%
COc1ccc2c(c1)c(=O)c1c(NCCN(C)C)ccc3nc(C)n2c31	0.34 µg/mL and 770 nM	150	–
CCN(CC)CCNc1ccc2nc(C)n3c4ccc(OC)cc4c(=O)c1c23	0.7 µg/mL and 1.55 µM	–	Optimal dose (Mus musculus [7]): 150 mg kg-1 injection-1
Cc1nc2ccc(NCCCN(C)C)c3c(=O)c4cc(O)ccc4n1c23	0.1 µg/mL and 230 nM	100	–
CCN(CC)CCCNc1ccc2ncn3c4ccc(O)cc4c(=O)c1c23	0.08 µg/mL and 180 nM	25	–
CCN(CC)CCNc1ccc2ncn3c4ccc(O)cc4c(=O)c1c23 [C-1311]	0.013 µg/mL and 31 nM	5	LD50 [2]: > 200 mg/kg
COc1ccc2c(c1)c(=O)c1c(NCCN(C)C)ccc3ncn2c31	0.65 µg/mL and 1.65 µM	100	–
CCN(CC)CCCNc1ccc2ncn3c4ccc(OC)cc4c(=O)c1c23	1.1 µg/mL and 2.5 µM	150	–
COc1ccc2c(c1)c(=O)c1c(NCCCN(C)C)ccc3nc(C)n2c31	1.4 µg/mL and 3.2 µM	150	–
O=C1c2ccccc2C(=O)c2c(NCCNCCO)ccc(NCCNCCO)c21 [AMETANTRONE]	1.77 µg/mL and 3.65 µM	12.5	T/C (Mus musculus [8]): 300%
CCN(CC)CCCNc1ccc2nc(C)n3c4ccc(OC)cc4c(=O)c1c23	0.7 µg/mL and 1.4 µM	150	–
COc1ccc2c(c1)c(=O)c1c(NCCCN(C)C)ccc3ncn2c31	3.5 µg/mL and 8.2 µM	150	–
